Test results: ChEMBL document CHEMBL4392864, “Diketopiperazine-Type Alkaloids from a Deep-Sea-Derived Aspergillus puniceus Fungus and Their Effects on Liver X Receptor α” (J Nat Prod, 2019)
Activity calls are given as the source filed them. The rule behind the calls is not given here.

Tests used:
[1] = molecular target: T1, Oxysterols receptor LXR-alpha (Homo sapiens, UniProt Q13133); experiment: Transactivation of recombinant GAL4-fused human LXRalpha LBD (163 to 447 residues) expressed in human L02 cells measured after 24 hrs by luciferase reporter gene assay; format: cell-based
T1 sequence (Q13133 whole entry): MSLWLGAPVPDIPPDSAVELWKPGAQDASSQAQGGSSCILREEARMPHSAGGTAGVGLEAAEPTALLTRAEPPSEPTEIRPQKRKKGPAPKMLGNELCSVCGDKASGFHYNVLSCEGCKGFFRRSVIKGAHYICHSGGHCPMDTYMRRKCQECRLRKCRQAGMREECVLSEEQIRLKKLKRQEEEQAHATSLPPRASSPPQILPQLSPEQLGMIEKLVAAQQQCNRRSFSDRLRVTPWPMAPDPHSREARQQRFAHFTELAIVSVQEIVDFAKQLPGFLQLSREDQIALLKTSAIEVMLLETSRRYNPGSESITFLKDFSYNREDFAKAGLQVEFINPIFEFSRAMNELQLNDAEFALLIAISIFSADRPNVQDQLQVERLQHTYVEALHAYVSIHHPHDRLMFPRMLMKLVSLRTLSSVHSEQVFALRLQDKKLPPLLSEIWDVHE

[2] = molecular target: T2, Tyrosine-protein phosphatase non-receptor type 2 (Homo sapiens) (UniProt P17706); experiment: (§1) Inhibition of recombinant human TCPTP expressed in Escherichia coli […] preincubated for 15 mins followed by substrate addition and measured after 60 mins
T2 sequence (whole entry): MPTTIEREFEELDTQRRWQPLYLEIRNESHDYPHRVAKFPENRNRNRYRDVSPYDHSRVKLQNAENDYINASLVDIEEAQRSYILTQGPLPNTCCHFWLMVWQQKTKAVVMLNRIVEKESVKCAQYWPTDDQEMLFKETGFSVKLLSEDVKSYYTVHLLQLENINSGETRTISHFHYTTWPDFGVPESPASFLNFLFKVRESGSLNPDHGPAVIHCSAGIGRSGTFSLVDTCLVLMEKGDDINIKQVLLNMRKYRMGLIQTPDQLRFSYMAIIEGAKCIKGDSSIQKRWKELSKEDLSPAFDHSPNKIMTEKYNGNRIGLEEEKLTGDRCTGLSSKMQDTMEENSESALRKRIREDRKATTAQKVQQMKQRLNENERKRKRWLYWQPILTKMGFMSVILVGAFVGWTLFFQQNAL
How it was run: (§2)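 Recombinant human phosphatases were expressed in E. coli and purified. Enzyme and compound were preincubated for 15 min at room temperature in pH 6.5 buffer (50 mM HEPES, 100 mM NaCl, 1 mM EDTA, 1 mM DTT). Buffer containing 50 mM pNPP was then added and the mix incubated for 60 min at 37 °C. Product p-nitrophenol was read at 405 nm. Assays were run in triplicate and IC50 derived.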

[3] = molecular target: Tyrosine-protein phosphatase non-receptor type 6 (Homo sapiens, UniProt P29350); experiment: Inhibition of recombinant human SHP1 expressed in Escherichia coli […] preincubated for 15 mins followed by substrate addition and measured after 60 mins; how it was run: as §2
[4] = molecular target: T3, Tyrosine-protein phosphatase non-receptor type 11 (Homo sapiens) (UniProt Q06124); experiment: (§3) Inhibition of recombinant human SHP2 expressed in Escherichia coli […] preincubated for 15 mins followed by substrate addition and measured after 60 mins; how it was run: as §2
T3 sequence (whole entry): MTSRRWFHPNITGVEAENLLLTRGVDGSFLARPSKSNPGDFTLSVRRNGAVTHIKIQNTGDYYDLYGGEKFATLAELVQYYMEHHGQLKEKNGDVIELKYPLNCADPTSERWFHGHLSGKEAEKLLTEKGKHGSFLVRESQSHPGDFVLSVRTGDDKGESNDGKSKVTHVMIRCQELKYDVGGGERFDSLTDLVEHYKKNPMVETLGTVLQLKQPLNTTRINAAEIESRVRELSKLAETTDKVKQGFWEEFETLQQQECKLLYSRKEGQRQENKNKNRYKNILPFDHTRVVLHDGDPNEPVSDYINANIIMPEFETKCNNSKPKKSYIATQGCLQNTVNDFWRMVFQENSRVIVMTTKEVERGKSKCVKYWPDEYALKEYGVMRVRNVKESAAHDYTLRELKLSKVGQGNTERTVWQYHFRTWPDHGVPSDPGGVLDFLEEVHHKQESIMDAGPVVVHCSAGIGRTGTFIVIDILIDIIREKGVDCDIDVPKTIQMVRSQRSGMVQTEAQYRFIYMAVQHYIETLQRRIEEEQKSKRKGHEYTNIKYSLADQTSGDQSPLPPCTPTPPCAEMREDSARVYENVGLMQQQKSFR

[5] = molecular target: T4, Tyrosine-protein phosphatase non-receptor type 9 (Homo sapiens) (UniProt P43378); experiment: (§4) Inhibition of recombinant human MEG2 expressed in Escherichia coli […] preincubated for 15 mins followed by substrate addition and measured after 60 mins; how it was run: as §2
T4 sequence (whole entry): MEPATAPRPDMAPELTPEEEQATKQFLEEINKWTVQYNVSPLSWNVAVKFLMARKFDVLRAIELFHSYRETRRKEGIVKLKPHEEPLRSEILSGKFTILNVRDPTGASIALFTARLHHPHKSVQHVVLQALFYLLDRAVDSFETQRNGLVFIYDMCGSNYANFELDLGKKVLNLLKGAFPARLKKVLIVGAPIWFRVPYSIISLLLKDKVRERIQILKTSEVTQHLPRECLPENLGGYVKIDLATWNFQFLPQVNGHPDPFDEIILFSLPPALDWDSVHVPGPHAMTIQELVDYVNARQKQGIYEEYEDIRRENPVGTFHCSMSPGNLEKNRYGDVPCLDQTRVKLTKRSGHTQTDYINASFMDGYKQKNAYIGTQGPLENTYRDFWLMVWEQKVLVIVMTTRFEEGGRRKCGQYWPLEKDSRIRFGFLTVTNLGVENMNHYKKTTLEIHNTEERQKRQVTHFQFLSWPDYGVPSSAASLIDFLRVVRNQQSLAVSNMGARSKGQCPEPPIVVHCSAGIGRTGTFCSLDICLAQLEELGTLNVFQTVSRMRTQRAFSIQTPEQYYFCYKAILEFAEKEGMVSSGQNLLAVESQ

[6] = molecular target: T5, Tyrosine-protein phosphatase non-receptor type 1 (Homo sapiens) (UniProt P18031); experiment: (§5) Inhibition of recombinant human PTP1B expressed in Escherichia coli […] preincubated for 15 mins followed by substrate addition and measured after 60 mins; how it was run: as §2
T5 sequence (whole entry): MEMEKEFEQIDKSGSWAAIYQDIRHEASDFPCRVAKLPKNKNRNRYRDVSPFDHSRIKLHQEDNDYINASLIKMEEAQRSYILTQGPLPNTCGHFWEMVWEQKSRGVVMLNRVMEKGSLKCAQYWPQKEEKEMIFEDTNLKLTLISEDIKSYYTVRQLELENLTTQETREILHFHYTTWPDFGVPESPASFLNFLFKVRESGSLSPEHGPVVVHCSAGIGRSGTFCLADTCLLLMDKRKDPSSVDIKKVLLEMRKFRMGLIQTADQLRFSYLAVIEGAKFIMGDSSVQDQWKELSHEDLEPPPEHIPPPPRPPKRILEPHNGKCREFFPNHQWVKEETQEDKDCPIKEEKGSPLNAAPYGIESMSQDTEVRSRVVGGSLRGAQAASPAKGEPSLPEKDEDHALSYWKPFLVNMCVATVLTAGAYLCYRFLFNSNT

[7] = molecular target: Indoleamine 2,3-dioxygenase 1 (Homo sapiens, UniProt P14902); experiment: Inhibition of recombinant human IDO1 expressed in Escherichia coli […] preincubated for 15 mins followed by substrate addition and measured after 60 mins
[8] = molecular target: L-lactate dehydrogenase A chain (Homo sapiens) (UniProt P00338); experiment: Inhibition of recombinant human LDHA expressed in Escherichia coli […] preincubated for 15 mins followed by substrate addition and measured after 60 mins
[9] = system: Curvularia australiensis; experiment: Antifungal activity against Curvularia australiensis BY01 assessed as growth inhibition at 0.6 mM measured after 48 hrs by microbroth dilution method; format: functional; conditions: BY01, 48 h, read-out: GI
How it was run: (§6)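 Fungi were grown on PDA plates for 6−8 days at 30 °C, then the mycelia were moved into PD medium and filtered through cotton to give a spore suspension. Each well held PD medium, sample from a 10 mg/mL DMSO stock at about 0.6 mM, and spores (1 × 10^6 CFU). DMSO served as the negative control. OD600 was read at 0 and 48 h at 28 °C and percent growth inhibition calculated.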

[10] = system: Colletotrichum gloeosporioides; experiment: Antifungal activity against Colletotrichum gloeosporioides HNM 1003 assessed as growth inhibition at 0.6 mM measured after 48 hrs by microbroth dilution method; format: functional; conditions: HNM 1003, 48 h, read-out: GI; how it was run: as §6
[11] = system: Fusarium oxysporum; experiment: Antifungal activity against Fusarium oxysporum HNM 1003 assessed as growth inhibition at 0.6 mM measured after 48 hrs by microbroth dilution method; format: functional; conditions: HNM 1003, 48 h, read-out: GI; how it was run: as §6
[12] = system: Pyricularia oryzae; experiment: Antifungal activity against Pyricularia oryzae HNM 1003 assessed as growth inhibition at 0.6 mM measured after 48 hrs by microbroth dilution method; format: functional; conditions: HNM 1003, 48 h, read-out: GI
[13] = molecular target: T6, Tyrosine-protein phosphatase non-receptor type 2 (Homo sapiens, UniProt P17706); experiment: as §1; how it was run: as §2
T6 sequence (P17706 whole entry): T2 sequence (whole entry)

[14] = molecular target: T7, Tyrosine-protein phosphatase non-receptor type 11 (Homo sapiens, UniProt Q06124); experiment: as §3; how it was run: as §2
T7 sequence (Q06124 whole entry): T3 sequence (whole entry)

[15] = molecular target: T8, Tyrosine-protein phosphatase non-receptor type 9 (Homo sapiens, UniProt P43378); experiment: as §4; how it was run: as §2
T8 sequence (P43378 whole entry): T4 sequence (whole entry)

[16] = molecular target: T9, Tyrosine-protein phosphatase non-receptor type 1 (Homo sapiens, UniProt P18031); experiment: as §5; how it was run: as §2
T9 sequence (P18031 whole entry): T5 sequence (whole entry)

Tyrosine-protein phosphatase non-receptor type 6, sequence (P29350 whole entry): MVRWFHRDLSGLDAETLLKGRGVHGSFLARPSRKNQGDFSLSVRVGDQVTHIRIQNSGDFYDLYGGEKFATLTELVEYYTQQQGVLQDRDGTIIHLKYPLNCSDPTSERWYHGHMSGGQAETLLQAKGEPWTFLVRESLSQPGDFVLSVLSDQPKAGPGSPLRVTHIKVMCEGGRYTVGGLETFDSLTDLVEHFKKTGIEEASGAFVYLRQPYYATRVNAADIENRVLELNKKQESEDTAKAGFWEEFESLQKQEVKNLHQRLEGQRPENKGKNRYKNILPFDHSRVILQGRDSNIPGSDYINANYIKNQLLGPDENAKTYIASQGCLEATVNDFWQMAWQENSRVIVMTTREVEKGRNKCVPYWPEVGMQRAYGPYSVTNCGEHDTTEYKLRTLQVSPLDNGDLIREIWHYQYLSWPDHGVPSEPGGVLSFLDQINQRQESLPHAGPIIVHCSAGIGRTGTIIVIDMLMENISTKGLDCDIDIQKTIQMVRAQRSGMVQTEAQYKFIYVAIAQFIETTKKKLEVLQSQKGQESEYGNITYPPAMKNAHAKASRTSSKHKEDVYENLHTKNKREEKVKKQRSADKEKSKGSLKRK

Compound	EC50 [1]	inhibition [2]	inhibition [3]	inhibition [4]	inhibition [5]	inhibition [6]	inhibition [7]	inhibition [8]	inhibition of growth at 600 µM [9]	inhibition of growth at 600 µM [10]	inhibition of growth at 600 µM [11]	inhibition of growth at 600 µM [12]	IC50 [13]	IC50 [3]	IC50 [14]	IC50 [15]	IC50 [16]	IC50 [7]
C[C@@H]1C(=O)N/C(=C\c2ccccc2)c2nc3c(c(=O)n21)C=CC=CO3	50 µM	inactive	inactive	inactive	inactive	inactive	inactive	inactive	< 50%	< 50%	< 50%	< 50%	–	–	–	–	–	–
CO[C@@]1(Cc2ccccc2)NC(=O)[C@@H](C)n2c1nc1c(c2=O)C=CC=CO1	15 µM	inactive	inactive	inactive	inactive	inactive	inactive	inactive	< 50%	< 50%	< 50%	< 50%	–	–	–	–	–	–
C[C@@H]1C(=O)N[C@@](O)(Cc2ccccc2)c2nc3c(c(=O)n21)C=CC=CO3	16 µM	inactive	inactive	inactive	inactive	inactive	inactive	inactive	< 50%	< 50%	< 50%	< 50%	–	–	–	–	–	–
C[C@@H]1C(=O)N[C@@](O)(Cc2ccccc2)c2nc3c(O)cccc3c(=O)n21	1.7 µM	inactive	inactive	inactive	inactive	inactive	inactive	inactive	< 50%	< 50%	< 50%	< 50%	–	–	–	–	–	–
CO[C@]1(Cc2ccccc2)NC(=O)[C@@H](C)n2c1nc1c(c2=O)C=CC=CO1	15 µM	inactive	inactive	inactive	inactive	inactive	inactive	inactive	< 50%	< 50%	< 50%	< 50%	–	–	–	–	–	–
CO[C@]1(Cc2ccccc2)NC(=O)[C@@H](C)n2c1nc1c(O)cccc1c2=O	5.1 µM	inactive	inactive	inactive	inactive	inactive	inactive	inactive	< 50%	< 50%	< 50%	< 50%	–	–	–	–	–	–
C[C@@H]1C(=O)N[C@](O)(Cc2ccccc2)c2nc3c(O)cccc3c(=O)n21	5.3 µM	inactive	inactive	inactive	inactive	inactive	inactive	inactive	< 50%	< 50%	< 50%	< 50%	–	–	–	–	–	–
C[C@@H]1C(=O)N[C@](O)(Cc2ccccc2)c2nc3c(c(=O)n21)C=CC=CO3	47 µM	–	–	–	–	–	–	inactive	< 50%	< 50%	< 50%	< 50%	14 to 87 µM	14 to 87 µM	14 to 87 µM	14 to 87 µM	14 to 87 µM	14 to 87 µM
C[C@@H]1C(=O)N/C(=C\c2ccccc2)c2nc3c(O)cccc3c(=O)n21	1.7 µM	–	–	–	–	–	–	inactive	< 50%	< 50%	< 50%	< 50%	14 to 87 µM	14 to 87 µM	14 to 87 µM	14 to 87 µM	14 to 87 µM	14 to 87 µM
